Source: ChEMBL document CHEMBL1148824, “Quinazolinone derivatives as orally available ghrelin receptor antagonists for the treatment of diabetes and obesity” (J Med Chem, 2007)

Key:
Ghrelin receptor = Ghrelin receptor (Ovis aries, UniProt Q8MHZ5); assay: Displacement of [125I]ghrelin from ovine recombinant GHSR1a expressed in HEK293F cells after 6 hrs by scintillation proximity assay; type: cell-based
[1] = target: T1, Growth hormone secretagogue receptor type 1 (Homo sapiens, UniProt Q92847); assay: Agonist activity at human recombinant GHSR1a expressed in HEK293F cells assessed as stimulation of [35S]GTP-gamma-S binding relative to ghrelin; type: functional, cell-based
Method in brief: (§1)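 Functional read-out as GTPγS binding to membranes from HEK293F cells overexpressing recombinant GHS-R1a; values are the mean of at least two replicates.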

[2] = target: T1, Growth hormone secretagogue receptor type 1; assay: Antagonist activity at human recombinant GHSR1a expressed in HEK293F cells by [35S]GTP-gamma-S binding assay; type: functional, cell-based; method in brief: as §1
[3] = Cmax in Wistar rat at 3 mg/kg, po; type: ADME, organism-based; design: dose 3 mg/kg, route oral; settings: in vivo
Method in brief: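 Wistar rat pharmacokinetic screen; single oral dose of 3 mg/kg in PEG400/methanesulfonic acid (80:20) vehicle; plasma exposure measured.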

Chain of Ghrelin receptor (Q8MHZ5 whole entry): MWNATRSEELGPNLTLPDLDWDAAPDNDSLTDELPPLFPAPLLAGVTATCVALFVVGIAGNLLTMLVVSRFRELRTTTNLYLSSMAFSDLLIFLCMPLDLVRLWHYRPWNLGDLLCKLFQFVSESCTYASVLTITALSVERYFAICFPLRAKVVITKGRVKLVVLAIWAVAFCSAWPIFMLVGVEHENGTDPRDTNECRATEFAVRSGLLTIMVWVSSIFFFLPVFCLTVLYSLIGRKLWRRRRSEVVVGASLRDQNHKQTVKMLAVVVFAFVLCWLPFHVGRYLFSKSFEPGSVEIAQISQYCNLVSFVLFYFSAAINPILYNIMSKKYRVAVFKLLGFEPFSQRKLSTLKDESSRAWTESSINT
T1 sequence (Q92847 whole entry): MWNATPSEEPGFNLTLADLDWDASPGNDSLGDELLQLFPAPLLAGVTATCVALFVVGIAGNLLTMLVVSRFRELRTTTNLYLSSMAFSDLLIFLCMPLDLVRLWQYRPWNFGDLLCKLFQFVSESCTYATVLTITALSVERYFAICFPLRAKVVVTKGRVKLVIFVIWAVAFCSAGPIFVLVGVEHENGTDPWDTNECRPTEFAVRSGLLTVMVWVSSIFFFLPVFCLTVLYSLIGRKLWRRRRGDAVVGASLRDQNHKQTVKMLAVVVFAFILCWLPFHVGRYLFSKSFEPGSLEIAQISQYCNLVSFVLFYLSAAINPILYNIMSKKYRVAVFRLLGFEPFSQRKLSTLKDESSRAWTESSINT

| Compound | Ki (Ghrelin receptor) [nM] | E/Emax [1] [%] | Kb [2] [nM] | Cmax [3] [nM] | EC50 [1] [nM] |
| --- | --- | --- | --- | --- | --- |
| CCN1CCC[C@H](Cn2c(C(C)C)nc3ccc(-c4ccc(F)cc4)cc3c2=O)C1 | 40 |  |  |  |  |
| Cc1ccccc1-c1nc2ccc(-c3ccc(Cl)cc3)cc2c(=O)n1CC1CCCNC1 (configuration not stated) | 7 | 12 | 13 | 20 |  |
| CCN1CCC[C@@H](Cn2c(-c3ccccc3C)nc3ccc(OC(F)(F)F)cc3c2=O)C1 | 95 |  |  |  |  |
| CCN1CCC=C(Cn2c(-c3ccccc3C)nc3ccc(-c4ccc(Cl)cc4)cc3c2=O)C1 | 26 | -18 | 36 | 30 |  |
| CCN1CCC[C@H](Cn2c(-c3ccc(C(F)(F)F)cc3)nc3ccc(-c4ccc(Cl)cc4)cc3c2=O)C1 | 16 |  |  |  |  |
| CCN1CCC[C@H](Cn2c(-c3ccccc3C)nc3ccc(OC(F)(F)F)cc3c2=O)C1 | 16 |  |  |  |  |
| Cc1ccccc1-c1nc2ccc(Oc3ccc(F)cc3)cc2c(=O)n1C[C@@H]1CCCN(C(C)C)C1 | 47 |  |  |  |  |
| Cc1ccccc1-c1nc2ccc(-c3ccc(Cl)cc3)cc2c(=O)n1CC1CN(C(C)C)CCO1 (configuration not stated) | 190 |  |  |  |  |
| CCN1CCCC(Cn2c(-c3ccccc3C)nc3ccc(-c4ccc(Cl)cc4)cc3c2=O)C1 (configuration not stated) [listing 1 of 2 here] | 1.8 |  |  | 120 |  |
| Cc1ccccc1-c1nc2ccc(-c3ccc(Cl)cc3)cc2c(=O)n1CC1CCCN(C2CCC2)C1 (configuration not stated) | 2.5 | -20 | 2.7 | 220 |  |
| Cc1ccccc1-c1nc2ccc(Oc3ccc(F)cc3)cc2c(=O)n1CC1CCCN(C(C)C)C1 (configuration not stated) | 0.47 | 23 | 0.97 | 310 |  |
| Cc1ccccc1-c1nc2ccc(-c3ccc(Cl)cc3)cc2c(=O)n1CC1CCCN(CC(F)(F)F)C1 (configuration not stated) | 2000 |  |  | 170 |  |
| Cc1ccccc1-c1nc2ccccc2c(=O)n1CC1CCCN(C(C)C)C1 (configuration not stated) | 1200 |  |  |  |  |
| CCN1CCC[C@@H](Cn2c(-c3ccc(C(F)(F)F)cc3)nc3ccc(-c4ccc(Cl)cc4)cc3c2=O)C1 | 240 |  |  |  |  |
| CCN1CCCC(Cn2c(-c3ccccc3OC)nc3ccc(OC)cc3c2=O)C1 (configuration not stated) | 910 |  |  |  |  |
| Cc1ccccc1-c1nc2ccc(-c3ccc(Cl)cc3)cc2c(=O)n1CC1CCCN(C(C)C)C1 (configuration not stated) |  |  |  | 150 |  |
| CC(C)c1nc2ccc(-c3ccccc3Cl)cc2c(=O)n1C[C@H]1CCCN(C(C)C)C1 | 127 |  |  |  |  |
| CCN1CCC[C@@H](Cn2c(-c3ccccc3C)nc3ccc(-c4ccc(Cl)cc4)cc3c2=O)C1 | 71 | 10 | 250 |  |  |

The remaining lines, values ahead:

| Ki (Ghrelin receptor) [nM] | E/Emax [1] [%] | Kb [2] [nM] | Cmax [3] [nM] | EC50 [1] [nM] | Compound |
| --- | --- | --- | --- | --- | --- |
| 24 | 4 | 45 | 240 |  | CCN1CCCC(Cn2c(-c3ccccc3C)nc3ccc(OC(F)(F)F)cc3c2=O)C1 (configuration not stated) |
| 0.9 | 92 |  | 40 | 6.5 | Cc1ccccc1-c1nc2ccc(Oc3ccc(F)cc3)cc2c(=O)n1CC1CCCNC1 (configuration not stated) |
| 16 | -9 | 14 | 100 |  | Cc1ccccc1-c1nc2ccc(-c3ccc(Cl)cc3)cc2c(=O)n1CC1CCCN(CCF)C1 (configuration not stated) |
| 0.9 |  |  |  |  | Cc1ccccc1-c1nc2ccc(Oc3ccc(F)cc3)cc2c(=O)n1C[C@H]1CCCN(C(C)C)C1 (stereo in doubt; (S)-35) |
| 5700 |  |  |  |  | CCN1CCC[C@@H](Cn2c(C(C)C)nc3ccc(-c4ccc(F)cc4)cc3c2=O)C1 |
|  | 22 | 0.19 |  |  | Cc1ccccc1-c1nc2ccc(Oc3ccc(F)cc3)cc2c(=O)n1C[C@H]1CCCN(C(C)C)C1 (stereo in doubt; 36) |
|  | 12 | 3.2 |  |  | CCN1CCCC(Cn2c(-c3ccccc3C)nc3ccc(-c4ccc(Cl)cc4)cc3c2=O)C1 (configuration not stated) [listing 2 of 2 here] |
| > 10000 |  |  |  |  | CCN1CCCC(Cn2c(-c3ccccc3OC)nc3cc(-c4ccc(Cl)cc4)ccc3c2=O)C1 (configuration not stated) |
| 36 |  |  |  |  | CCCCN(C)c1ccc2nc(-c3ccccc3OC)n(CC3CCCNC3)c(=O)c2c1 (configuration not stated) |
| > 10000 |  |  |  |  | CCN1CCCC(CCn2c(-c3ccccc3OC)nc3ccc(-c4ccc(Cl)cc4)cc3c2=O)C1 (configuration not stated) |
| 250 |  |  |  |  | Cc1ccccc1-c1nc2ccc(-c3ccc(Cl)cc3)cc2c(=O)n1CC1CCCN(CCC(F)(F)F)C1 (configuration not stated) |
| 1800 |  |  |  |  | CC(C)c1nc2ccc(-c3ccccc3Cl)cc2c(=O)n1C[C@@H]1CCCN(C(C)C)C1 |
